# Assay outcomes (PubChem BioAssay)
# This is a sample that favours compounds with a hit; in the whole collection about 1% have one here.
# PKA-R2B activ: activators of human PKA-R2B complex | P22694+P31323 | PKA-R2B holoenzyme dissociation, Cy5-IP20 fluorescence polarization; R2B truncated from residue 108, S112A mutant; 0% DMSO only, 100% 113 µM cGMP | activation, % at 11.4 µM | 340,000 tested, 0.079% active | AID 504700;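 active = activation above a cutoff set at the mean over all compounds plus 3 SD, cut at about 18% in these data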;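 note: higher means more holoenzyme dissociation and a rise in polarization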
# Target sequence (P31323 whole entry, looked up, other chains not shown, the tested form may be a part): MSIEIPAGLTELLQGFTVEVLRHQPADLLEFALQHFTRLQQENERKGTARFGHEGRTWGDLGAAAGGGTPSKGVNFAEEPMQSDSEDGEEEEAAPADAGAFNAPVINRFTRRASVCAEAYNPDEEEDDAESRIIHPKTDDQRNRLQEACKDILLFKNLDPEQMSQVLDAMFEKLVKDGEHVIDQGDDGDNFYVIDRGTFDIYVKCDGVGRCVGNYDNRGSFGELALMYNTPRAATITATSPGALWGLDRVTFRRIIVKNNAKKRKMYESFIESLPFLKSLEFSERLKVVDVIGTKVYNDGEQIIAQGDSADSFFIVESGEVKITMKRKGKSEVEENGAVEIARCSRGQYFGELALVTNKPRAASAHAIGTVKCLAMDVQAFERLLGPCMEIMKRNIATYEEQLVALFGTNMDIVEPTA
# Tn6 DDE FP: DD(E)-Tn6 binding inhibition, primary FP screen; AID 720509; P02675; 370,000 tested, 0.21% active; inhibition, % at 8.3 µM; Fibrin DD(E) TRITC-Tn6 fluorescence polarization displacement;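 active = inhibition above a per-campaign cutoff: mean of compounds within control limits plus 3 SD, cut at about 15% in these data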;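 note: 0% = median of all compound wells on the plate and 100% = blocking peptide control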
# PKA-R1A activ: PKA-R1A complex activation; PKA-R1A dissociation, Cy5-IP20 fluorescence polarization; scaled: DMSO 0%, 113 µM cGMP 100%; activation, % at 11.4 µM; 340,000 tested, 0.083% active; AID 504707;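 active = percent activation above the mean of all tested compounds plus 3 SD, cut at about 19% in these data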;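 note: higher means more PKAc released from R1A so a rise in polarization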
# Neddyl block: inhibitors of human cullin neddylation | inhibition, % at 25 µM | 360,000 tested, 0.58% active | P61081+Q13564 | TR-FRET cullin neddylation, biochemical; in the data active = inhibition above about 36%
# DDE Tn7 FP inh: inhibitors of Tn7 peptide binding to human fibrin DD(E); P02675; FP displacement of FITC-Tn7 peptide from fibrin DD(E); 0% = median of compound wells per plate; inhibition, % at 8.3 µM; 370,000 tested, 0.13% active;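 active = inhibition above the mean of compounds falling within the control limits plus 3 SD of them, cut at about 14% in these data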;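 note: 0% = plate median of compound wells and 100% = 10 µM Aha-Tn7 peptide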
#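 system = human fibrin DD(E) protein | quantity = DD(E) 2 µM final | medium = Tris/NaCl/CaCl2 buffer, pH 7.8 | also added = labelled Tn7 tracer, 0.1 µM | compound dosing = single point at 8.3 µM | timing = compound with protein 10 min, then 3 h after probe, room temperature | signal = FP measurement | benchmarks = Aha-Tn7 high control | repeats = one replicate per compound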
# R1A FP artifact: fluorescence polarization artifact in PKA-R1A activator counter-screen. shares compounds with PKA-R1A activ. Cy5-IP20 peptide alone, fluorescence polarization artifact counterscreen. activation, % at 11.4 µM. 280 tested, 7% active. AID 504799;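 active = mean activation over triplicate runs exceeds the adjusted cutoff derived for the parent primary screen, cut at about 19% in these data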;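 note: no PKA protein present so any polarization rise reflects compound interference; 0% = tracer peptide mix alone and 100% = mix with added PKA catalytic subunit; higher means stronger polarization artifact and likely false positive in parent screen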
# PKA-R1A confirm: PKA-R1A complex activation, confirmation. shares compounds with PKA-R1A activ. Cy5-IP20 fluorescence polarization, PKA-R1A holoenzyme dissociation. activation, % at 11.4 µM. 280 tested, 9% active;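 active = mean activation over replicate wells exceeds the adjusted hit threshold taken from the earlier primary screen, cut at about 20% in these data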;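 note: 0% = holoenzyme mix with DMSO only and 100% = cGMP-activated control wells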
# Starred values were filed as active, the others as inactive; . = no result given.
SMILES,PKA-R2B activ,Tn6 DDE FP,PKA-R1A activ,Neddyl block,DDE Tn7 FP inh,R1A FP artifact,PKA-R1A confirm
CCCCN1CCN(C(=O)c2ccc(CNC(=O)c3cccc(Br)c3)cc2)CC1,.,12,.,.,-7,.,.
CC[C@@H](CCCc1ccccc1OC)CCS(=O)(=O)C(C)(C)C,.,8,.,.,4,.,.
Cc1sc(N)nc1-c1ccccc1,-2,0,21*,12,-3,1,0
CCCCNC(=O)C1(C(=O)C2CC2)CC(C(=O)OCC)=NO1 (stereo unspecified),.,-4,.,.,5,.,.
COc1ccc2nc(NC(=O)c3ccc(NC(=O)C4CCCO4)cc3)sc2c1 (stereo unspecified),5,2,20*,.,-1,0,-2
CC1=NN(c2ccccc2)C(c2ccco2)C1 (stereo unspecified),-6,4,20*,18,0,-1,2
C[C@@H]1OC(C2CCCCC2)N(C)[C@H]2C[C@H]3c4cc(-c5ccc6c(c5)OCO6)ccc4CCN3C[C@@H]12 (stereo partly specified),.,3,.,.,-4,.,.
CCCC(=Nc1ccccc1)C1=C(O)C(C(=O)OC)C(C)(C)CC1=O (stereo unspecified),0,3,-8,-5,4,.,.
CN(Cc1ccccc1)C(=O)C1CCN(S(=O)(=O)c2ccc(-n3cnnn3)cc2)CC1,10,5,21*,3,5,3,2
COC(=O)[C@]12C[C@H](CC(=O)NCC3CCCCC3)C(=O)N(Cc3ccco3)C1=C[C@H](C(C)C)O[C@@H]2C1CC1,.,-5,.,.,4,.,.
Cc1cccc(/C=N/n2c(-c3cc(-c4ccccc4)n[nH]3)n[nH]c2=S)c1,4,4,19*,12,-1,-3,-2
COC(=O)c1cc2c(c3c4cc(F)ccc4n(S(=O)(=O)c4cccc(C)c4)c13)C(=O)N(c1ccc(OC)cc1)C2,.,3,.,.,-2,.,.
CC1(C)C2CCC1(CS(=O)(=O)Nc1ccccc1)C(=O)C2 (stereo unspecified),-4,-8,-4,3,0,.,.
CCCC1=C(C(=O)OCC)C(c2sccc2C)n2ncnc2N1 (stereo unspecified),5,-7,19*,1,1,4,4
COc1ccc2[nH]c(=O)c(CN(C(=O)c3ccccn3)c3ccccc3)cc2c1,-2,-1,20*,20,-1,1,-1
O=C(NCc1ccco1)c1cccc2c1C(=O)c1ccc(N3CCC(N4CCCCC4)CC3)cc1S2(=O)=O,6,-3,20*,-70,-4,4,1
O=C(O)C1CCC(N2C(=O)c3cccc([N+](=O)[O-])c3C2=O)CC1 (stereo unspecified),8,-3,19*,-31,-2,0,-1
CC(=O)Nc1ccc(NS(=O)(=O)c2cn(C)c(=O)n(C)c2=O)cc1,8,1,20*,-4,-3,3,-1
Nc1cc(N)nc(SCc2cc(=O)oc3cc4c(cc23)CCC4)n1,1,5,20*,-2,3,-3,-1
CCC(O)(CC)C(=O)N(Nc1ccc(C)cc1)c1ccc(C)cc1,1,1,21*,-1,-2,3,1
COc1ccc(CNC(=O)CNC(=O)c2c(C)nn(C)c2Cl)cc1,0,-7,19*,11,3,5,3
COC(=O)c1c(NC(=S)Nc2ccccc2Cl)sc(C)c1C,-9,.,21*,-32,.,0,0
CCOC(=O)c1ccc(NC(=O)OC[C@@H]2CSCCS(=O)(=O)N2)cc1,.,2,.,.,7,.,.
CCN(CC)c1ccc2nc3ccccc3[n+](CC)c2c1,-38,.,-40,-58,.,.,.
O=C(N/N=C/c1c(O)n(-c2ccccc2Cl)c(=O)c2ccccc12)c1cccnc1,-4,5,-7,29,-2,.,.
SMILES,PKA-R2B activ,Tn6 DDE FP,PKA-R1A activ,Neddyl block,DDE Tn7 FP inh,R1A FP artifact,PKA-R1A confirm
O=C(Nc1ccccc1)c1cn2ccccc2n1,2,0,2,3,1,.,.
CN(C)c1ccc(C(=O)NC2CCCCN(Cc3cccc(Cl)c3)C2=O)cc1 (stereo unspecified),.,-5,.,.,-1,.,.
Cc1sc2nc(SCC(=O)NCc3ccco3)n(C)c(=O)c2c1C,-16,6,2,0,-1,.,.
O=S1(=O)c2ccc(Br)cc2OC[C@@H](c2ccccc2)N1Cc1cn(CCC2OCCCO2)nn1,.,7,.,.,0,.,.
CC(C)NC(=O)N[C@@H]1C[C@@H]2O[C@@H](CO)CC[C@@H]2O[C@@H]1CCc1ccc(-c2ccc(F)cc2)cc1,.,0,.,.,7,.,.
Cc1cc(NC(=O)c2ccc(Br)o2)ccc1NC(=O)c1ccco1,-1,-5,19*,2,-2,2,4
Cc1ccc(-n2c(SCC(=O)Nc3ccc(S(=O)(=O)Nc4nccs4)cc3)nnc2-c2cccs2)cc1,.,-5,.,.,-3,.,.
C[C@H]1[C@H](NC(=O)c2ccc(Cl)cc2)CC[C@@]23CCCN2C(=O)CCC[C@@H]13,.,3,.,.,1,.,.
COc1cccc(/C=N/NC(=O)CCc2ccccc2)c1,-5,2,23*,-2,7,5,2
CCCn1c(SCC(=O)N2CCCC2)nc2c1c(=O)n(C)c(=O)n2C,-4,7,21*,5,-4,-2,-2
COC(=O)c1cc2c(c3c4cc(OC)ccc4n(S(=O)(=O)c4ccc(F)cc4)c13)C(=O)N(Cc1ccccc1)C2,.,1,.,.,0,.,.
O=C(CSC(=S)N1CCCCC1)c1ccccc1,9,-2,20*,-3,-8,1,1
COc1cc(NC(=O)c2cc(-c3ccco3)on2)cc(OC)c1OC,-3,-7,19*,-10,-6,3,0
CCCCNC(=O)c1cc2nc(-c3ccc(OC)cc3)cc(C(F)(F)F)n2n1,3,-1,-6,32,8,.,.
CCOc1ccc(C(C(=O)NCC2CCCO2)N(C(=O)c2snc(C(N)=O)c2N)c2cccc(F)c2)cc1 (stereo unspecified),-14,-1,-11,.,1,.,.
O=c1cnn([C@@H]2O[C@H](CO)[C@@H](O)[C@H]2O)c(=O)[nH]1,-7,.,-9,4,.,.,.
C=CCNC(=O)c1ccc(Cl)cc1Cl,-8,14,-9,5,5,.,.
COc1cccc(C(=O)N2CCN(C(=O)C3CCCO3)CC2)c1 (stereo unspecified),4,-2,20*,11,-3,3,6
CCOc1cc(CNC(=O)CN2C(=O)c3ccccc3S2(=O)=O)ccc1OC,-6,1,19*,-6,2,-1,0
COC(=O)c1c(C)cc(OC(C)=O)c(C)c1OC(C)=O,8,-4,20*,-4,-2,4,4
O=C(Nc1ccc(F)cc1F)c1ccco1,6,-4,24*,-8,-1,3,6
